Test results published in ChEMBL document CHEMBL1146487, “New cytotoxic clerodane diterpenoids from the leaves and twigs of Casearia membranacea” (J Nat Prod, 2004).

Key:
PC-3 = experiment: Cytotoxicity against human PC3 cells after 48 hrs by SRB assay; format: functional, cell-based; details: PC-3, 48 h
How it was run: (§1)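 Cells seeded in RPMI 1640 with 5% FBS at 37 °C, 5% CO2. A time-zero plate set fixed with TCA at 24 h. Drug added, then 48 h further incubation. Cold-TCA fixation, 0.4% w/v SRB in 1% acetic acid for 10 min, acetic acid washes, dye dissolved in 10 mM Tris base, A515 read. IC50 = concentration giving 50% absorbance reduction versus untreated cells.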

[1] = Cytotoxicity against human Hep3B cells after 48 hrs by SRB assay; format: functional, cell-based, Hep 3B2; how it was run: as §1

| Structure (SMILES) | IC50 (PC-3) [nM] | IC50 [1] [nM] |
| --- | --- | --- |
| C=CC(=C)CC[C@]1(C)[C@H]2C[C@H](OC(=O)C(C)CC)C=C3[C@H](OC(=O)CCC)O[C@H](OC(C)=O)[C@@]32[C@H](OC(C)=O)[C@H](OC(C)=O)[C@@H]1C (stereo not given in full) | 12800 | 16800 |
| C=CC(=C)CC[C@]1(C)[C@H]2C[C@H](OC(=O)C(C)CC)C=C3[C@H](OC(C)=O)O[C@H](OC(C)=O)[C@@]32[C@H](OC(=O)c2cccnc2)C[C@@H]1C (stereo not given in full) | 13000 | 10800 |
| C=CC(=C)CC[C@]1(C)[C@H]2C[C@H](OC(=O)C(C)CC)C=C3[C@H](OC(C)=O)O[C@H](OC(C)=O)[C@@]32[C@H](O)C[C@@H]1C (relative stereo) | 1800 | 2400 |
| C=CC(=C)CC[C@]1(C)[C@H]2C[C@H](OC(=O)C(C)CC)C=C3[C@H](OC(=O)CCC)O[C@H](OC(C)=O)[C@@]32[C@H](O)C[C@@H]1C (relative stereo) [CASEAMEMBRIN A] | 1500 | 2300 |
| C=CC(=C)CC[C@]1(C)[C@H]2C[C@H](OC(=O)C(C)CC)C=C3[C@H](OC)O[C@H](OC(C)=O)[C@@]32[C@H](O)C[C@@H]1C (relative stereo) [CASEAMEMBRIN B] | 22200 | 18000 |
| C=CC(=C)CC[C@]1(C)[C@H]2C[C@H](OC(=O)C(C)CC)C=C3[C@H](OC(=O)CCC)O[C@H](OC(C)=O)[C@@]32[C@H](O)[C@H](O)[C@@H]1C (relative stereo) [CASEAMEMBRIN C] | 600 | 800 |
| C=CC(=C)CC[C@]1(C)[C@H]2C[C@H](OC(=O)C(C)CC)C=C3[C@H](OC(=O)CCC)O[C@H](OC(C)=O)[C@@]32[C@H](O)[C@H](OC(C)=O)[C@@H]1C (relative stereo) [CASEAMEMBRIN D] | 2400 | 1900 |
| C=CC(=C)CC[C@]1(C)[C@H]2C[C@@H](OC(=O)C(C)CC)C=C3[C@H](OC(C)=O)O[C@H](OC(C)=O)[C@@]32[C@H](O)C[C@@H]1C (relative stereo) [CASEAMEMBRIN E] | 2900 | 2600 |
| C=CC(=C)CC[C@]1(C)[C@H]2C[C@H](OC(=O)C(C)CC)C=C(C=O)[C@@]2(C=O)[C@H](O)C[C@@H]1C (relative stereo) [CASEAMEMBRIN F] | 3000 | 14700 |
| CC(=O)O[C@H]1C(=O)[C@@]2(C)[C@H]([C@H](OC(=O)c3ccccc3)[C@]3(O)C[C@H](OC(=O)[C@H](O)[C@@H](NC(=O)c4ccccc4)c4ccccc4)C(C)=C1C3(C)C)[C@]1(OC(C)=O)CO[C@@H]1C[C@@H]2O [PACLITAXEL] | 16 | 31 |
